According to ChEMBL document CHEMBL4813988, “Design and synthesis of N-(3-sulfamoylphenyl)amides as Trypanosoma brucei leucyl-tRNA synthetase inhibitors” (Eur J Med Chem, 2021):

Test system: Trypanosoma brucei
Assay: Potency index, ratio of IC50 of ZCL539 to IC50 of compound for inhibition of Trypanosoma brucei LeuRS expressed in Escherichia coli BL21 (DE3)-RIPL cells preincubated for 20 mins in presence of [14C]leucine followed by incubation with ATP for 15 mins by liquid scintillation counting method
Settings: time 35.0 min

| Compound | Ratio IC50 |
| --- | --- |
| COc1ccc(C(=O)Nc2cccc(S(=O)(=O)NC(=O)[C@@H](N)CC(C)C)c2)cc1 | > 700 |
| CC(C)C[C@H](N)C(=O)NS(=O)(=O)c1cccc(NC(=O)c2ccc(OCc3ccccc3)cc2)c1 | 700 |

Test system: not listed separately
Assay: Inhibition of Trypanosoma brucei LeuRS expressed in Escherichia coli BL21 (DE3)-RIPL cells preincubated for 20 mins in presence of [14C]leucine followed by incubation with ATP for 15 mins by liquid scintillation counting method
Settings: not given

| Compound | IC50 |
| --- | --- |
| CC(C)C[C@H](N)C(=O)NS(=O)(=O)c1cccc(NC(=O)c2ccc(Cl)cc2)c1 | 4.9 µM |
| CCCCOc1ccc(C(=O)Nc2cccc(S(=O)(=O)NC(=O)[C@@H](N)CC(C)C)c2)cc1 | 0.8 µM |
| CC(C)C[C@H](N)C(=O)NS(=O)(=O)c1cccc(NC(=O)c2ccc(OC(C)C)cc2)c1 | 3.9 µM |
| CC(C)C[C@H](N)C(=O)NS(=O)(=O)c1ccc(NC(=O)c2ccc(Cl)cc2)cc1 | 116 µM |
| Cc1ccccc1C(=O)Nc1cccc(S(=O)(=O)NC(=O)[C@@H](N)CC(C)C)c1 | 14.3 µM |
| CC(C)C[C@H](N)C(=O)NS(=O)(=O)c1cccc(NC(=O)c2ccccc2)c1 | 9.4 µM |
| Cc1ccc(C(=O)Nc2ccc(S(=O)(=O)NC(=O)[C@@H](N)CC(C)C)cc2)cc1 | 39.1 µM |
| COc1cccc(-c2cccc(C(=O)Nc3cccc(S(=O)(=O)NC(=O)[C@@H](N)CC(C)C)c3)c2)c1 | 3.6 µM |
| COc1ccc(C(=O)Nc2cccc(S(=O)(=O)NC(=O)[C@@H](N)CC(C)C)c2)cc1OC | 0.66 µM |
| CC(C)C[C@H](N)C(=O)NS(=O)(=O)c1cccc(NC(=O)c2ccc(O)cc2)c1 | 0.3 µM |
| CC(C)C[C@H](N)C(=O)NS(=O)(=O)c1cccc(NC(=O)c2ccc(Oc3ccccc3)cc2)c1 | 1.3 µM |
| CC(C)C[C@H](N)C(=O)NS(=O)(=O)c1cccc(NC(=O)c2cccc(Oc3ccccc3)c2)c1 | 8.6 µM |
| CC(C)C[C@H](N)C(=O)NS(=O)(=O)c1ccc(NC(=O)c2ccc(Br)cc2)cc1 | 31.2 µM |
| CC(C)C[C@H](N)C(=O)NS(=O)(=O)c1cccc(NC(=O)c2ccc(F)cc2)c1 | 6.4 µM |
| CC(C)C[C@H](N)C(=O)Nc1ccc(S(=O)(=O)NC(=O)[C@@H](N)CC(C)C)cc1 | 107 µM |
| CC(C)C[C@H](N)C(=O)NS(=O)(=O)c1cccc(NC(=O)c2ccc(Br)cc2)c1 | 5.2 µM |
| CC(C)C[C@H](N)C(=O)NS(=O)(=O)c1ccc(NC(=O)c2cccc([N+](=O)[O-])c2)cc1 | > 1000 µM |
| CC(C)C[C@H](N)C(=O)NS(=O)(=O)c1cccc(NC(=O)OCc2ccccc2)c1 | 4 µM |
| CC(C)C[C@H](N)C(=O)NS(=O)(=O)c1cccc(NC(=O)c2cccc(-c3ccccc3)c2)c1 | 3.6 µM |

| Compound | IC50 |
| --- | --- |
| COc1ccc(C(=O)Nc2cccc(S(=O)(=O)NC(=O)[C@@H](N)CC(C)C)c2)cc1 | 0.24 µM |
| NS(=O)(=O)c1ccc(NC(=S)NC(=O)COc2ccc(Br)cc2Cl)cc1 | 174 µM |
| Cc1cccc(C(=O)Nc2ccc(S(=O)(=O)NC(=O)[C@@H](N)CC(C)C)cc2)c1 | 59.7 µM |
| Cc1cccc(C(=O)Nc2cccc(S(=O)(=O)NC(=O)[C@@H](N)CC(C)C)c2)c1 | 9.5 µM |
| COc1cc(C(=O)Nc2cccc(S(=O)(=O)NC(=O)[C@@H](N)CC(C)C)c2)cc(OC)c1OC | 1.48 µM |
| CC(C)C[C@H](N)C(=O)NS(=O)(=O)c1cccc(NC(=O)c2cccs2)c1 | 6.2 µM |
| COc1ccc(-c2cccc(C(=O)Nc3cccc(S(=O)(=O)NC(=O)[C@@H](N)CC(C)C)c3)c2)cc1 | 1.8 µM |
| CC(C)C[C@H](N)C(=O)NS(=O)(=O)c1ccc(NC(=O)c2ccccc2)cc1 | 96 µM |
| COc1cccc(C(=O)Nc2cccc(S(=O)(=O)NC(=O)[C@@H](N)CC(C)C)c2)c1 | 2.4 µM |
| CC(C)C[C@H](N)C(=O)NS(=O)(=O)c1ccc(NC(=O)c2ccc([N+](=O)[O-])cc2)cc1 | 32.7 µM |
| CC(C)C[C@H](N)C(=O)NS(=O)(=O)c1cccc(NC(=O)c2ccccc2[N+](=O)[O-])c1 | 11.5 µM |
| CC(C)C[C@H](N)C(=O)NS(=O)(=O)c1cccc(NC(=O)c2ccco2)c1 | 3.7 µM |
| Cc1ccc(C(=O)Nc2cccc(S(=O)(=O)NC(=O)[C@@H](N)CC(C)C)c2)cc1 | 14 µM |
| CC(C)C[C@H](N)C(=O)NS(=O)(=O)c1cccc(NC(=O)c2ccc(-c3ccccc3)cc2)c1 | 5.8 µM |
| CC(C)C[C@H](N)C(=O)NS(=O)(=O)c1cccc(NC(=O)c2cccc([N+](=O)[O-])c2)c1 | 8.6 µM |
| CC(C)C[C@H](N)C(=O)NS(=O)(=O)c1cccc(NC(=O)c2ccc(OCc3ccccc3)cc2)c1 | 0.25 µM |
| CCOc1ccc(C(=O)Nc2cccc(S(=O)(=O)NC(=O)[C@@H](N)CC(C)C)c2)cc1 | 0.5 µM |
| CC(C)C[C@H](N)C(=O)NS(=O)(=O)c1ccc(NC(=O)c2cccc(Cl)c2)cc1 | 42.8 µM |
| CC(C)C[C@H](N)C(=O)NS(=O)(=O)c1cccc(NC(=O)c2ccc([N+](=O)[O-])cc2)c1 | 14.7 µM |

Test system: Trypanosoma brucei brucei
Assay: Antitrypanosomal activity against bloodstream form of Trypanosoma brucei brucei 221 assessed as parasite growth inhibition incubated for 72 hrs by resazurin staining based assay
Type: functional, organism-based
Settings: Trypanosoma brucei, 221, 72 h
Procedure, shortened: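 Trypanosomes kept in log phase in complete HMI-11 by subculture every 2-3 days, counted by hemocytometer, plated at final 1.0 × 10⁵/mL with serially DMSO-diluted compound (final 0.4% DMSO), triplicate wells. 72 h at 37 °C, 5% CO₂; resazurin added, further 5 h. Fluorescence ex 544/em 590 nm; triplicates averaged, IC₅₀ from sigmoidal dose-response fit.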

| IC50 | Compound |
| --- | --- |
| 7 ng/mL | Cc1ccc(C(=O)Nc2ccc(S(=O)(=O)O)c3cc(S(=O)(=O)O)cc(S(=O)(=O)O)c23)cc1NC(=O)c1cccc(NC(=O)Nc2cccc(C(=O)Nc3cc(C(=O)Nc4ccc(S(=O)(=O)O)c5cc(S(=O)(=O)O)cc(S(=O)(=O)O)c45)ccc3C)c2)c1 [SURAMIN] |
| 9 ng/mL | N=C(N)c1ccc(OCCCCCOc2ccc(C(=N)N)cc2)cc1 [PENTAMIDINE] |
| 69.8 µM | CC(C)C[C@H](N)C(=O)NS(=O)(=O)c1cccc(NC(=O)c2ccc(OCc3ccccc3)cc2)c1 |
